From ChEMBL document CHEMBL2046366, “Design, synthesis and biological evaluation of novel imidazopyridines as potential antidiabetic GSK3β inhibitors” (Bioorg Med Chem Lett, 2012) come the findings set out here.

For orientation: AUC means concentration integrated over time. Higher therefore signals more exposure. What is called Tmax is the time at which the peak concentration occurs. Usually Cmax stands for the peak of the concentration-time curve.

Data set [1] can be described thus: Metabolic stability in mouse liver microsome after 45 mins by mass spectroscopy. The format is ADME. To be noted: liver microsomes, read-out: Stability. The essentials: (§1)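 Compound incubated with human or mouse liver microsomes at 37 °C for 45 min. Percent compound remaining was measured by mass spectrometry.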
Data set [2] is described as follows: Metabolic stability in human liver microsome after 45 mins by mass spectroscopy. It is filed as ADME. To be noted: liver microsomes, read-out: Stability. The essentials:
as §1

Data set [3] can be described thus: AUC in ICR mouse at 27.3 mg/kg, po. It is filed as ADME, organism-based. More on the design: dose 27.3 mg/kg, route oral. To be noted: plasma. The essentials:
(§2)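 Single oral dose of 27.3 mg kg^-1, given as HCl salt formulation, to male ICR mice (n = 2). AUC, Cmax and Tmax were derived from plasma concentration–time data.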

The nature of data set [4]: Tmax in ICR mouse at 27.3 mg/kg, po. It is filed as ADME, organism-based. Set-up: dose 27.3 mg/kg, route oral. As to conditions: in vivo. The essentials: as §2
Data set [5] is described as follows: Cmax in ICR mouse at 27.3 mg/kg, po. It is filed as ADME, organism-based. To be noted: in vivo. More on the design: dose 27.3 mg/kg, route oral. The essentials:
as §2

Take `O=C(NCCCc1ccc(Cl)nc1)c1ccnc2[nH]c(-c3ccc(F)cc3)nc12`: the values for the remaining at 0.75 h in data set [1] and in data set [2] were 4.2% and 25.7%, respectively.

In data set [3], `COc1ccncc1NC(=O)c1ccnc2[nH]c(-c3cccc(Cl)c3)nc12.Cl` registered an AUC of 27 ng·h/mL.

For the molecule `O=C(NCCc1ccc(F)nc1)c1ccnc2nc(-c3ccc(F)cc3)[nH]c12`, the remaining at 0.75 h was 2.9% in data set [1] and 9.4% in data set [2].

Turning to `O=C(Nc1cccnc1)c1ccnc2[nH]c(-c3ccc(F)cc3)nc12`, the remaining at 0.75 h in data set [1] was determined as 70%.

As to `O=C(NCCc1cccc(O)c1)c1ccnc2[nH]c(-c3ccc(F)cc3)nc12`, the remaining at 0.75 h amounted to 11.1% in data set [1] and 12.1% in data set [2].

In the case of `CS(=O)(=O)Nc1ccc(CCNC(=O)c2ccnc3[nH]c(-c4ccc(F)cc4)nc23)cc1`, the remaining at 0.75 h worked out at 0.8% in data set [1] and 13% in data set [2].

As to `CN(C)S(=O)(=O)Nc1ccc(CCNC(=O)c2ccnc3[nH]c(-c4ccc(F)cc4)nc23)cc1`, the results for the remaining at 0.75 h in data set [1] and in data set [2] were 1% and 7.4%, respectively.

Take `CS(=O)(=O)Nc1ccc(CCNC(=O)c2ccnc3[nH]c(-c4ccc(Cl)cc4)nc23)cc1`: the remaining at 0.75 h was 70.2% in data set [1] and 86.6% in data set [2].

For the molecule `CS(=O)(=O)Nc1ccc(CCNC(=O)c2ccnc3[nH]c(-c4ccoc4)nc23)cc1`, the remaining at 0.75 h in data set [1] turned out to be 5.2%; in data set [2] it was 47%.

Turning to `CS(=O)(=O)Nc1ccc(CCNC(=O)c2ccnc3[nH]c(-c4cccs4)nc23)cc1`, the remaining at 0.75 h in data set [1] is 2.2%; in data set [2], 36.8%.

As for `CN(C)S(=O)(=O)Nc1ccc(CCNC(=O)c2ccnc3[nH]c(-c4ccsc4)nc23)cc1`, the remaining at 0.75 h was found to be 1.6% in data set [1] and 13.3% in data set [2].

On to `O=C(NCCc1cccnc1Cl)c1ccnc2[nH]c(-c3ccoc3)nc12`, for which the figures for the remaining at 0.75 h in data set [1] and in data set [2] were 1.5% and 26.5%, respectively.

For the molecule `Cc1ccncc1NC(=O)c1ccnc2[nH]c(N3CCC(c4ccccc4)C3)nc12` (centres undefined), the remaining at 0.75 h in data set [1] stood at 28.9%; in data set [2], 36.5%.

With `CCN(CC)c1ccc(-c2nc3c(C(=O)Nc4cnccc4C)ccnc3[nH]2)cc1`, the remaining at 0.75 h in data set [1] and in data set [2] was 0% each time.

With `COc1ccncc1NC(=O)c1ccnc2[nH]c(-c3ccc(F)cc3)nc12`, the remaining at 0.75 h in data set [1] is 87%; in data set [2], 71%.

Turning to `CCOc1ccncc1NC(=O)c1ccnc2[nH]c(-c3ccc(F)cc3)nc12`, the remaining at 0.75 h came out at 36% in data set [1] and 38% in data set [2].

Turning to `Cc1ccc(NC(=O)c2ccnc3[nH]c(-c4ccc(F)cc4)nc23)cn1`, the remaining at 0.75 h in data set [1] turned out to be 47.4%; in data set [2], 33.3%.

Turning to `COc1ccc(-c2nc3c(C(=O)Nc4cnccc4C)ccnc3[nH]2)cc1`, the figures for the remaining at 0.75 h in data set [1] and in data set [2] were 56.8% and 51.4%, respectively.

For `COc1cccc(-c2nc3c(C(=O)Nc4cnccc4C)ccnc3[nH]2)c1`, the remaining at 0.75 h in data set [1] worked out at 6.6%; in data set [2], 4%.

Consider `CCOc1ccncc1NC(=O)c1ccnc2[nH]c(-c3cccnc3)nc12`, for which the remaining at 0.75 h was determined as 6.3% in data set [1] and 6.5% in data set [2].

For the molecule `CCOc1ccncc1NC(=O)c1ccnc2[nH]c(-c3cccc(OC)c3)nc12`, the results for the remaining at 0.75 h in data set [1] and in data set [2] were 6.4% and 23.8%, respectively.

Regarding `COc1ccncc1NC(=O)c1ccnc2[nH]c(-c3cccc(Cl)c3)nc12`, the figures for the remaining at 0.75 h in data set [1] and in data set [2] were 46.7% and 36.5%, respectively.

As for `COc1ccncc1NC(=O)c1ccnc2nc(-c3ccncc3)[nH]c12`, the remaining at 0.75 h in data set [1] amounted to 27%; in data set [2] it was 96%.

In turn, `Cc1ccncc1NC(=O)c1ccnc2[nH]c(N3CCC(c4ccccc4)C3)nc12.Cl` (centres undefined) displayed an AUC in data set [3] of 39 ng·h/mL.

On to `COc1ccncc1NC(=O)c1ccnc2[nH]c(-c3ccc(F)cc3)nc12.Cl`, for which the Tmax in data set [4] was determined as 1 h. Besides, the Cmax in data set [5] worked out at 228 ng/mL. Also, in data set [3], the AUC was 545 ng·h/mL.

Turning to `Cc1ccc(NC(=O)c2ccnc3[nH]c(-c4ccc(F)cc4)nc23)cn1.Cl`, the Tmax in data set [4] was 3 h. In data set [5], this molecule showed a Cmax of 843 ng/mL. The same molecule registered an area under the curve (AUC) in data set [3] of 2400 ng·h/mL.

For the molecule `COc1ccc(-c2nc3c(C(=O)Nc4cnccc4C)ccnc3[nH]2)cc1.Cl`, the Tmax in data set [4] came to 0.5 h. Also, the Cmax in data set [5] is 496 ng/mL. In data set [3], the AUC is 645 ng·h/mL.
